In ChEMBL document CHEMBL2046337, “Inhibitors for Bacterial Cell-Wall Recycling” (ACS Med Chem Lett, 2012):
Active and inactive are the calls of the source. No cut-off for these calls is given here.

T1: Membrane-bound lytic murein transglycosylase B (Escherichia coli (strain K12), UniProt P41052)
T1 sequence (P41052 whole entry): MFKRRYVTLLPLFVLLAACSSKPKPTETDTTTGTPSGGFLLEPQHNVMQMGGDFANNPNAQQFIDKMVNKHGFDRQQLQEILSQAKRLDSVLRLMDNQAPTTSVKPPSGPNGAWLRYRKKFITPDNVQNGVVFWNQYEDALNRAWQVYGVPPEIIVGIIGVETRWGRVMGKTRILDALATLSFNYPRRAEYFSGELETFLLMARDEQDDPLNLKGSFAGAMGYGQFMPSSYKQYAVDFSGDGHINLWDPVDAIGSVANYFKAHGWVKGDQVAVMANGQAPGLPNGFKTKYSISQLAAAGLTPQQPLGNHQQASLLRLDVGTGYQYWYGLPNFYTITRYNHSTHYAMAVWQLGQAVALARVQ

B1: Beta-hexosaminidase (Pseudomonas aeruginosa (strain ATCC 15692 / PAO1 / 1C / PRS 101 / LMG12228)), Q9HZK0 (protein)
chain: MQGSLMLDIGGTWLTAEDRQILRHPEVGGLIIFARNIEHPAQVRELCAAIRAIRPDLLLAVDQEGGRVQRLRQGFVRLPAMRAIADNPNAEELAEHCGWLMATEVQAVGLDLSFAPVLDLDHQRSAVVGSRAFEGDPERAALLAGAFIRGMHAAGMAATGKHFPGHGWAEADSHVAIPEDARSLEEIRRSDLVPFARLAGQLDALMPAHVIYPQVDPQPAGFSRRWLQEILRGELKFDGVIFSDDLSMAGAHVVGDAASRIEAALAAGCDMGLVCNDRASAELALAALQRLKVTPPSRLQRMRGKGYANTDYRQQPRWLEALSALRAAQLID

Columns and labels:
[1] = biological target: T1, Membrane-bound lytic murein transglycosylase B; test: Binding affinity to Escherichia coli K12 MG1655 His6x-tagged MltB lytic transglycosylase assessed as intrinsic fluorescence of tryptophan and/or tyrosine residues of enzyme; design: species or system Escherichia coli K-12
Method in brief: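 MltB at 0.25 μM in 50 mM HEPES pH 7.6, 0.20 M NaCl, Brij-35, titrated with aliquots of 42 mM aqueous compound stock; equilibrated at 25 °C with stirring after each addition. Emission read at 334.06 nm (excitation 280 nm, scan 290-450 nm), corrected for dilution. Kd from fit to one-site saturation model, with or without a non-specific binding term.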

[2] = biological target: Beta-hexosaminidase (Pseudomonas aeruginosa (strain ATCC 15692 / PAO1 / 1C / PRS 101 / LMG12228)) (UniProt Q9HZK0); test: Inhibition of Pseudomonas aeruginosa PAO1 NagZ using PNP-GlcNAc as substrate assessed as release of 4-nitrophenolate ion after 4 mins by spectrophotometric analysis
Method in brief: (§1)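 His-tagged NagZ, purified by Ni-affinity, at 40 nM in PBS pH 7.4 (500 µL reaction). Substrate was PNP-GlcNAc at 0.1–1 mM. 4-Nitrophenolate release was followed at 400 nm for 4 min at 25 °C, in triplicate.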

[3] = biological target: Beta-hexosaminidase (Pseudomonas aeruginosa (strain ATCC 15692 / PAO1 / 1C / PRS 101 / LMG12228), UniProt Q9HZK0); test: Competitive inhibition of Pseudomonas aeruginosa PAO1 NagZ using PNP-GlcNAc as substrate assessed as release of 4-nitrophenolate ion after 4 mins by spectrophotometric analysis; method in brief: as §1
[4] = Activity at NagZ expressed in Escherichia coli BL21 DE3 after 35 mins by HPLC analysis
[5] = Ratio of Kcat to Km for NagZ expressed in Escherichia coli BL21 DE3 after 35 mins by HPLC analysis
[6] = substrate: CO[C@@H]1O[C@H](CO)[C@@H](O[C@@H]2O[C@H](CO)[C@@H](O)[C@H](O)[C@H]2NC(C)=O)[C@H](O[C@H](C)C(=O)N[C@@H](C)C(=O)N[C@H](CCC(=O)N[C@@H](CCC[C@@H](N)C(=O)O)C(=O)N[C@H](C)C(=O)N[C@H](C)C(=O)O)C(=O)O)[C@H]1NC(C)=O; test: Ratio of Kcat to Km for Pseudomonas aeruginosa PAO1 NagZ after 35 mins by HPLC analysis
Method in brief: (§2)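 His-tagged NagZ (pET28a, expressed in E. coli BL21 star (DE3), Ni-affinity purified) at 40 nM in PBS pH 7.4. Substrate was GlcNAc-anhMurNAc-pentapeptide or GlcNAc-MurNAc-pentapeptide at 0.15–0.9 mM, 25 °C, 35 min. Reactions were stopped with two volumes of 0.075% TFA. Substrate and product were quantified by C18 reversed-phase HPLC against an internal standard (Nα,Nε-diacetyl-L-Lys-D-Ala-D-Ala).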

[7] = substrate: CO[C@@H]1O[C@H](CO)[C@@H](O[C@@H]2O[C@H](CO)[C@@H](O)[C@H](O)[C@H]2NC(C)=O)[C@H](O[C@H](C)C(=O)N[C@@H](C)C(=O)N[C@H](CCC(=O)N[C@@H](CCC[C@@H](N)C(=O)O)C(=O)N[C@H](C)C(=O)N[C@H](C)C(=O)O)C(=O)O)[C@H]1NC(C)=O; test: Activity at Pseudomonas aeruginosa PAO1 NagZ after 35 mins by HPLC analysis; method in brief: as §2

Molecule	Kd [1] [µM]	inhibition [2]	Ki [3] [µM]	also measured
CC(=O)N[C@H]1CN[C@H](CO)[C@@H](O)[C@@H]1O[C@H](C)C(=O)O	1000	Active	51	
CC(=O)N[C@H]1CN[C@H](CO)[C@@H](O)[C@@H]1O	174		0.3	
CC(=O)N[C@H]1CN[C@H](CO)[C@@H](O)[C@@H]1O[C@H](C)C(=O)N[C@@H](C)C(=O)O	189	Active	35	
CC(=O)N[C@H]1CN[C@H](CO)[C@@H](O)[C@@H]1O[C@H](C)C(=O)N[C@@H](C)C(=O)N[C@H](CCC(=O)O)C(=O)O	1010	Active	33	
CC(=O)N[C@H]1[C@H](O[C@H]2[C@H](O[C@H](C)C(=O)N[C@@H](C)C(=O)N[C@H](CCC(=O)N[C@@H](CCC[C@@H](N)C(=O)O)C(=O)N[C@H](C)C(=O)N[C@H](C)C(=O)O)C(=O)O)[C@@H](NC(C)=O)[C@@H]3OC[C@H]2O3)O[C@H](CO)[C@@H](O)[C@@H]1O				Km [4]: 104 µM; kcat [4]: 6.6 s⁻¹; kcat/Km [5]: 6.3 ×10⁴ /M/s
B1				kcat/Km [6]: 0.5 ×10⁴ /M/s; Km [7]: 165 µM; kcat [7]: 0.77 s⁻¹
